{"data": "Results of several laboratories", "target": "Serine/threonine-protein kinase Nek7 (NEK7, Homo sapiens, UniProt Q8TDX7)", "note": "Each line is one published result; the experiments were not run side by side."}
{"SMILES": "COc1cccc(CNC(=O)c2nc3scc(COCc4ccc(C(=O)O)cc4)c3c(=O)[nH]2)c1", "test": "cell-free assay, competition with immobilised ligand", "setting": "1 µM", "remaining binding": "100%"}
{"SMILES": "Cc1cnn2ncc(-c3ccnc(N(C)C)n3)c2c1", "test": "binding", "setting": "1 µM", "remaining binding": "100%"}
{"SMILES": "CC(=O)N1CCC(c2ccc(C(=O)NC3=NCCN3)cc2C(F)(F)F)CC1", "test": "cell-free assay, competition with immobilised ligand", "setting": "1 µM", "remaining binding": "100%"}
{"SMILES": "O=C(NCCCN1CCOCC1)c1ccc(Nc2nccc(-c3cc4ccccc4s3)n2)cc1", "test": "binding, competition with immobilised ligand", "setting": "1 µM", "remaining binding": "52%"}
{"SMILES": "CS(=O)(=O)N1CCCC(NC(=O)[C@H](CCC2CCCCC2)NC(=O)c2ccc(CNc3ncnc4c3nnn4-c3ccccc3)cc2)C1 (stereo partly drawn)", "test": "cell-free assay, competition with immobilised ligand", "setting": "0.1 µM", "remaining binding": "88%"}
{"SMILES": "Cc1cnc(Nc2ccc(C(=O)N3CCC(N4CCCC4)CC3)cc2)nc1-c1cc2ccccc2s1", "test": "binding, competition with immobilised ligand", "setting": "1 µM", "remaining binding": "0.7%"}
{"SMILES": "CN(CCCC(F)(F)F)c1nccc(-c2cnn3ncccc23)n1", "test": "binding", "setting": "1 µM", "remaining binding": "100%"}
{"SMILES": "c1cncc(-c2cccc(Nc3nccc(NC4CCCCC4)n3)c2)c1", "test": "binding, competition with immobilised ligand", "setting": "10 µM", "remaining binding": "79%"}
{"SMILES": "N[C@@H]1CCN(c2nccc(-c3cnn4ncccc34)n2)C1", "test": "binding", "setting": "1 µM", "remaining binding": "100%"}
{"SMILES": "CC(=O)C1=C(C)N(c2cccc(C(F)(F)F)c2)C(=O)N[C@@H]1c1ccc(C#N)nc1", "test": "cell-free assay, competition with immobilised ligand", "setting": "1 µM", "remaining binding": "100%"}
{"SMILES": "O=C(NCC1CCOCC1)c1n[nH]cc1NC(=O)c1c(F)cccc1F", "test": "binding, competition with immobilised ligand", "setting": "1 µM", "remaining binding": "93%"}
{"SMILES": "Nc1ncc2c(n1)-c1c([nH]c3ccc(C#CC4CC4)cc13)CCCC2", "test": "binding, competition with immobilised ligand", "setting": "1 µM", "remaining binding": "88%"}
{"SMILES": "F[C@@H]1CCN(c2nccc(-c3cnn4ncccc34)n2)C1", "test": "binding", "setting": "1 µM", "remaining binding": "100%"}
{"SMILES": "COc1ncc2cc3ccccc3nc2c1C#N", "test": "cell-free assay, competition with immobilised ligand", "setting": "5 µM", "remaining binding": "100%"}
{"SMILES": "CNC(=O)[C@@H]1CC[C@@H](n2c(-c3ccc4cnccc4c3)nc3ccc(C(=O)NCc4cccc(C(N)=O)c4)cc32)C1", "test": "binding, competition with immobilised ligand", "setting": "1 µM", "remaining binding": "92%"}
{"SMILES": "CN(c1nccc(-c2cnn3ncccc23)n1)C1CC1", "test": "binding", "setting": "1 µM", "remaining binding": "100%"}
{"SMILES": "CC(=O)Nc1c(C(C)=O)c(=O)n(C)c2nc(-c3ccc(Cl)cc3Cl)c(-c3ccc(Cl)cc3)cc12", "test": "cell-free assay, competition with immobilised ligand", "setting": "1 µM", "remaining binding": "100%"}
{"SMILES": "C[C@H]1CCN(c2nccc(-c3cnn4ncccc34)n2)C1", "test": "binding", "setting": "1 µM", "remaining binding": "100%"}
{"SMILES": "CCN1CCN(Cc2ccc(C(=O)Nc3ccc(C)c(Oc4ccc5c(c4)CC(=O)N5)c3)cc2C(F)(F)F)CC1", "test": "binding, competition with immobilised ligand", "setting": "1 µM", "remaining binding": "100%"}
{"SMILES": "CN(C)c1ncc(F)c(-c2cnn3ncccc23)n1", "test": "binding", "setting": "1 µM", "remaining binding": "95%"}
{"SMILES": "CCC(=O)N[C@H]1CC[C@@H](C(=O)N(C)c2ccc(-c3nc4ccccc4o3)cc2)C1", "test": "cell-free assay, competition with immobilised ligand", "setting": "1 µM", "remaining binding": "98%"}
{"SMILES": "FC(F)(F)Oc1cccc(-c2cnc3ccc(-c4ccncc4)nn23)c1", "test": "cell-free assay, competition with immobilised ligand", "setting": "5 µM", "remaining binding": "91%"}
{"SMILES": "O=C(N1CCS(=O)(=O)CC1)N1C[C@H](c2ccc(OC(F)(F)F)cc2)C[C@H](c2nc(C3CC3)no2)C1", "test": "cell-free assay, competition with immobilised ligand", "setting": "1 µM", "remaining binding": "100%"}
{"SMILES": "O=C(c1ccc(Nc2nccc(-c3cc4ccccc4s3)n2)cc1)N1CCC(N2CCCC2)CC1", "test": "binding, competition with immobilised ligand", "setting": "1 µM", "remaining binding": "79%"}
